In ChEMBL document CHEMBL1150363, “Synthesis, ligand-receptor modeling studies and pharmacological evaluation of novel 4-modified-2-aryl-1,2,4-triazolo[4,3-a]quinoxalin-1-one derivatives as potent and selective human A3 adenosine receptor antagonists” (Bioorg Med Chem, 2008):
Activity calls are given as the source filed them. No cut-off for these calls is given here.

Columns and labels:
Adenosine receptor A1 [1] = target: T1, Adenosine receptor A1 (Bos taurus, UniProt P28190); assay: Displacement of [3H]DPCPX from adenosine A1 receptor in bovine brain membrane
T1 sequence (P28190 whole entry): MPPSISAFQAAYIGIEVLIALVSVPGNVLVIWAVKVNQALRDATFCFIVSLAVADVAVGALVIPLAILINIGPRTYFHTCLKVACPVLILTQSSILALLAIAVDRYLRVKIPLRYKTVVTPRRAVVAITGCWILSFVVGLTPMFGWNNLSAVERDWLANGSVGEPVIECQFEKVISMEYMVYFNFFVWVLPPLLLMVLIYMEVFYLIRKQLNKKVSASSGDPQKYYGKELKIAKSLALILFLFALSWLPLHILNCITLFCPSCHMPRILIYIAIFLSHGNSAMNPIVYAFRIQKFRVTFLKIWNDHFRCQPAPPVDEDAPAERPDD

[2] = target: T2, Adenosine receptor A3 (Rattus norvegicus) (UniProt P28647); assay: Displacement of [3H](R)-PIA from adenosine A3 receptor in Wistar rat testis membrane at 1 uM; format: cell membranes
T2 sequence (whole entry): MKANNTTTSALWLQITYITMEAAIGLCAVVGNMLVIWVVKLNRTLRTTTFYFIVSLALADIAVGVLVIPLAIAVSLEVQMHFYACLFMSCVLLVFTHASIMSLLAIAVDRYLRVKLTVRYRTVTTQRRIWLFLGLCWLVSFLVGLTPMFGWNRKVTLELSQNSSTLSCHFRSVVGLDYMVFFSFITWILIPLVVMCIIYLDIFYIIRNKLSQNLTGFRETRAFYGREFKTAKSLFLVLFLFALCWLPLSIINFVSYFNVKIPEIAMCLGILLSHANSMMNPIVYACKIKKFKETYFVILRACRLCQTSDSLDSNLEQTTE
How it was run: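 Wistar rat testis membranes (0.1–0.2 mg protein) with 4 nM [3H](R)-PIA in 50 mM Tris/HCl pH 7.4, 1 mM EDTA, 10 mM MgCl2, plus 150 nM DPCPX to block A1 sites. Nonspecific binding defined with 15 µM (R)-PIA. Filtration, then scintillation counting. Percent inhibition at 1 µM.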

Adenosine receptor A2a = Adenosine receptor A2a (Homo sapiens, UniProt P29274); assay: Displacement of [125I]NECA from human adenosine A2A receptor expressed in CHO cells at 10uM; format: cell-based; settings: in the assay text read “[3H]NECA” for “[125I]NECA”
How it was run: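 hA2A stably expressed in CHO cells. Radioligand [3H]NECA (Kd 30 nM). Percentage inhibition of specific binding measured at 10 µM.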

[3] = target: T3, Adenosine receptor A1 (Homo sapiens) (UniProt P30542); assay: Displacement of [3H]DPCPX from human cloned adenosine A1 receptor expressed in CHO cells at 10 uM
T3 sequence (whole entry): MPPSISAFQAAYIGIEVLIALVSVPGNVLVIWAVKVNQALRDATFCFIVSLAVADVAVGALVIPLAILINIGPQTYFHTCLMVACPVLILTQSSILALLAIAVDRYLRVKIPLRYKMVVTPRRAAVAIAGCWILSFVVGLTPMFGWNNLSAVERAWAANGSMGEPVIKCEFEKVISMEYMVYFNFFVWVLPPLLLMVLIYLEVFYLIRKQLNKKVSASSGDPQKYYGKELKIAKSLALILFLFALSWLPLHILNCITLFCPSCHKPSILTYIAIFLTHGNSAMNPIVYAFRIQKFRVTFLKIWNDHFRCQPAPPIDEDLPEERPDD

Rattus norvegicus [4] = organism: Rattus norvegicus; assay: Inhibition of fEPSP amplitude in Wistar rat cerebral ischemia model at 10 nM treated after 7 mins of oxygen and glucose deprivation; format: functional
How it was run: (§1)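 Rat hippocampal slices, CA1 stratum radiatum fEPSP evoked by 80 µs, 0.066 Hz pulses at 30–32 °C. Drug (10 nM) given 15 min before, during and 5 min after 7-min OGD (glucose-free aCSF, 95% N2–5% CO2). Amplitude expressed as % of baseline, with recovery assessed after reperfusion in oxygenated glucose aCSF. Means ± SEM.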

Adenosine receptor A1 [5] = target: T4, Adenosine receptor A1 (Rattus norvegicus, UniProt P25099); assay: Displacement of [3H]DPCPX from adenosine A1 receptor in Wistar rat cerebral cortex; format: tissue-based
T4 sequence (P25099 whole entry): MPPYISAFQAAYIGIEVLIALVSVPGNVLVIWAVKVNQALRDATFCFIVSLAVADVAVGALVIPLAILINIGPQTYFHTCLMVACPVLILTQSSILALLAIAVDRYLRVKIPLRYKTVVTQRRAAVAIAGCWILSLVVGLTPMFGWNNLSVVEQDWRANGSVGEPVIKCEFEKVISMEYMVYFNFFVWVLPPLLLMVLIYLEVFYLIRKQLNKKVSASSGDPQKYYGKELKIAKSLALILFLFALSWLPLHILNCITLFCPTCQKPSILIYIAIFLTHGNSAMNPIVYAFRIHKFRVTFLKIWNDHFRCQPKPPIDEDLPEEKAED

Rattus norvegicus [6] = organism: Rattus norvegicus; assay: Inhibition of anoxic depolarization in Wistar rat cerebral ischemia model at 10 nM treated after 7 mins of oxygen and glucose deprivation; format: functional
How it was run: (§2)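 Rat hippocampal slices (400 µm), submerged and superfused with oxygenated aCSF at 30–32 °C. OGD made with glucose-free, N2-gassed aCSF for 7 or 30 min. Drug applied 15 min before, during and 5 min after OGD; 10 nM, with 0.5 nM–1 µM tested in 30-min runs. Anoxic depolarization recorded in CA1 as negative d.c. shift, with peak time from OGD onset. Means ± SEM; unpaired two-tailed t test.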

Adenosine receptor A3 [7] = target: T5, Adenosine receptor A3 (Homo sapiens, UniProt P0DMS8); assay: Antagonist activity at human […] expressed in CHO cells assessed as inhibition of NECA-induced cAMP accumulation; format: functional, cell-based
T5 sequence (P0DMS8 whole entry): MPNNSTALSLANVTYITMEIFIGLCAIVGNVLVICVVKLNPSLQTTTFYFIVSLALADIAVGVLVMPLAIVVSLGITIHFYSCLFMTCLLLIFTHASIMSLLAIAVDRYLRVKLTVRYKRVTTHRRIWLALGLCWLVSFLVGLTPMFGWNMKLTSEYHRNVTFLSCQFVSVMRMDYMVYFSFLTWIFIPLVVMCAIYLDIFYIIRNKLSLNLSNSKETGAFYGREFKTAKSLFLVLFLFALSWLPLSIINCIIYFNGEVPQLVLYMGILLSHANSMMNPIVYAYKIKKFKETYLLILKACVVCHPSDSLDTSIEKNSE
How it was run: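 hA3-transfected CHO cells (~60,000/well, 48 h) preincubated 15 min at 37 °C with Ro 20-1724 (20 µM) and adenosine deaminase (1 U/mL). Compound (1 nM–10 µM, 15 min) added, then 100 nM NECA against 1 µM forskolin-stimulated cAMP. Stopped with 0.4 N HCl. cAMP measured by [3H]cAMP competitive binding-protein assay. Sigmoid non-linear regression; three separate experiments.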

Rattus norvegicus [8] = organism: Rattus norvegicus; assay: Effect on fEPSP amplitude under normoxic condition in Wistar rat cerebral ischemia model treated before 15 mins of oxygen and glucose deprivation; format: functional
How it was run: as §1

Bos taurus = organism: Bos taurus; assay: Displacement of [3H]CGS21680 from adenosine A2A receptor in bovine brain membrane at 10 uM; format: cell membranes
How it was run: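 Bovine striatal membranes, [3H]CGS 21680 (Kd 14 nM). Five displacer concentrations in triplicate, non-linear regression IC50, Cheng-Prusoff Ki, four assays. Single-point data are % inhibition at 10 µM.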

Rattus norvegicus [9] = organism: Rattus norvegicus; assay: Effect on anoxic depolarization in Wistar rat cerebral ischemia model assessed as delay in appearance treated before 15 mins of oxygen and glucose deprivation; format: functional
How it was run: as §2

Rattus norvegicus [10] = organism: Rattus norvegicus; assay: Effect on fEPSP amplitude under normoxic condition in Wistar rat cerebral ischemia model treated during oxygen and glucose deprivation; format: functional
How it was run: as §1

Rattus norvegicus [11] = organism: Rattus norvegicus; assay: Effect on fEPSP amplitude under normoxic condition in Wistar rat cerebral ischemia model treated after 5 mins of oxygen and glucose deprivation; format: functional
How it was run: as §1

Adenosine receptor A3 [12] = target: T5, Adenosine receptor A3; assay: Displacement of [125I]AB-MECA from human cloned adenosine A3 receptor expressed in CHO cells; format: cell-based
How it was run: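 CHO cells stably expressing hA3. IC50 by non-linear regression over five displacer concentrations in triplicate, converted to Ki by Cheng-Prusoff. Ki values are means of four assays.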

Rattus norvegicus [13] = organism: Rattus norvegicus; assay: Effect on anoxic depolarization in Wistar rat cerebral ischemia model assessed as delay in appearance treated during oxygen and glucose deprivation; format: functional
How it was run: as §2

Adenosine receptor A2a, sequence (P29274 whole entry): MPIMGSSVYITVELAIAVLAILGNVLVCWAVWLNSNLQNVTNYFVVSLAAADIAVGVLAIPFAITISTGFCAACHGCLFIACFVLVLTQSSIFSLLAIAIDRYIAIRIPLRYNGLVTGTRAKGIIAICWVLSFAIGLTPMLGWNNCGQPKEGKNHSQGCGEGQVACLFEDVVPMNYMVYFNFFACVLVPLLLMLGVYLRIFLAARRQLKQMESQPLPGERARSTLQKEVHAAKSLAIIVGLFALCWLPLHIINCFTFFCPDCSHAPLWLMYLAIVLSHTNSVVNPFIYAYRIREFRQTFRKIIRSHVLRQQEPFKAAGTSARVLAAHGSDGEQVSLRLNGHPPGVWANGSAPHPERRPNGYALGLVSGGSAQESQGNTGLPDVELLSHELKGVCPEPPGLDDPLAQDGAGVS

CS(=O)(=O)N(c1nc2ccccc2n2c(=O)n(-c3ccccc3)nc12)S(C)(=O)=O
Ki (Adenosine receptor A1 [1]): 36 nM
Activity [2]: 5%
Activity (Adenosine receptor A2a): 32%
Activity [3]: 36%
Activity (Rattus norvegicus [4]): Active
Ki (Adenosine receptor A1 [5]): 132 nM
Activity (Rattus norvegicus [6]): Active
EC50 (Adenosine receptor A3 [7]): 12 nM
Activity (Rattus norvegicus [8]): inactive
Activity (Bos taurus): 56%
Activity (Rattus norvegicus [9]): 9.3 min
Activity (Rattus norvegicus [10]): inactive
Activity (Rattus norvegicus [11]): inactive
Ki (Adenosine receptor A3 [12]): 5.5 nM
Activity (Rattus norvegicus [13]): 9.3 min
